Laboratory results from ChEMBL document CHEMBL1145058, “Hydroxyurea analogues as kinetic and mechanistic probes of the nitric oxide producing reactions of hydroxyurea and oxyhemoglobin” (J Med Chem, 2003).

Tests used:
[1] = Dissociation constant (PKa) was determined; type: physicochemical
[2] = Half peak chemical potential versus Ag/Agcl was determined; type: ADME
[3] = Nitrate production was measured with Sievers 280 nitric oxide analyzer chemiluminescence; type: ADME
Summary of the method: (§1)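 Oxyhemoglobin reacted with hydroxyurea derivatives at 50 mM in 0.1 M sodium phosphate, pH 7.3; nitrite and nitrate products quantified by nitric oxide analyzer chemiluminescence; n = 3.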

[4] = Nitrite production was measured with Sievers 280 nitric oxide analyzer chemiluminescence; type: ADME; summary of the method: as §1
[5] = Apparent rate constant was determined; type: ADME
Summary of the method: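 Adult human oxyhemoglobin (70 μM in heme; also HbS) in 0.1 M sodium phosphate, pH 7.3, mixed with hydroxyurea derivative at 50 mM (5 mM for one poorly soluble analogue), 25 °C under air. UV-visible absorption recorded every 5 min for up to 12 h. Apparent first-order rate constant in min^-1 derived from the spectral kinetics; mean ± SD, n = 3.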

Row | Compound | pKa [1] | Ep2/2 [2] [mV] | Nitrate [3] [µM] | Nitrite [4] [µM] | rate constant app [5] [min⁻¹]
1 | COc1ccc(NC(=O)NO)cc1 | 10.2 | 560 | – | – | 0.00194
2 | O=C(NO)Nc1ccccc1 | 10.3 | 433 | 26.1 | 7.3 | 0.0624
3 | CCCCNC(=O)NO | 11 | 693 | 3.5 | 2.4 | 0.00856

Now from value to compound:

Row | pKa [1] | Ep2/2 [2] [mV] | Nitrate [3] [µM] | Nitrite [4] [µM] | rate constant app [5] [min⁻¹] | Compound
4 | 10.8 | 705 | 18.5 | 6.1 | 0.00226 | CCN(CC)C(=O)NO
5 | 9.95 | 588 | 7.5 | 6.3 | 0.0393 | CN(O)C(N)=O
6 | – | – | 0 | 0 | – | CONC(N)=O
7 | 10.7 | 948 | 25.1 | 9.4 | 0.000754 | NC(=O)NO [HYDROXYUREA]
